Measurements as given in ChEMBL document CHEMBL1142540, “Novel piperidinylpyrimidine derivatives as inhibitors of HIV-1 LTR activation” (Bioorg Med Chem, 2008).

Assays:
[1] = Inhibition of HIV1 LTR-driven CAT gene expression in PMA-stimulated human JURKAT cells; assay type: cell-based; conditions: Human immunodeficiency virus 1, Jurkat
In short: (§1)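 Jurkat cells electroporated (140 V) with HIV-1 LTR-CAT plasmid p469 using DEAE-dextran and cultured 20 h. Cells then stimulated with PMA 10 ng/ml in presence of compound for 24 h at 37 °C, lysed by freeze-thaw.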

Jurkat [2] = assay: Cytotoxicity against human JURKAT cells; assay type: cell-based
In short: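 Cell number of treated Jurkat cells counted by Coulter counter to assess inhibition of proliferation.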

PBMC = assay: Inhibition of LPS-stimulated TNFalpha production in human PBMC; assay type: functional, cell-based
In short: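 Human PBMC from healthy donors isolated by Ficoll-Paque, seeded at 1×10^5 cells/well in RPMI 1640 with 10% heat-inactivated FBS and L-glutamine. Stimulated with LPS 0.1 ug/ml final, compound added at the same time (DMSO below 0.1%), 20 h; supernatants collected for TNF-α.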

Jurkat [3] = assay: Inhibition of HIV1 LTR-driven CAT gene expression in PMA-stimulated human JURKAT cells at 5 uM; assay type: cell-based; conditions: Human immunodeficiency virus 1; in short: as §1
[4] = system: Peritoneal macrophage cell; assay: Inhibition of LPS-stimulated TNFalpha production in BALB/c mouse peritoneal macrophages by ELISA; assay type: functional, cell-based
In short: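 Thioglycolate-elicited peritoneal macrophages from 5-week-old female BALB/c mice, adherent cells at 2×10^5/well in MEM with 10% FBS. LPS 10 ug/ml final, added together with compound (DMSO below 0.1%), 20 h. Supernatant TNF-α measured by sandwich ELISA against recombinant mouse TNF-α standard curve, absorbance at 450 nm.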

[5] = Inhibition of HIV1 LTR-driven CAT gene expression in Tat-stimulated human JURKAT cells; assay type: cell-based; conditions: Human immunodeficiency virus 1, Jurkat
In short: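 Jurkat cells co-electroporated (140 V) with LTR-CAT p469 plus pSV-Tat using DEAE-dextran, cultured 20 h, then treated with compound alone (no PMA) for 24 h at 37 °C.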

| Compound | IC50 [1] [nM] | Activity (Jurkat [2]) | IC50 (PBMC) [nM] | inhibition (Jurkat [3]) [%] | IC50 [4] [nM] | IC50 [5] [nM] |
| --- | --- | --- | --- | --- | --- | --- |
| COc1ccc(Cc2cc(C3CCN(C(=O)c4ccc5c(c4)OCO5)CC3)ncn2)cc1 | 500 | Non-toxic | – | – | – | – |
| Nc1nc(Cc2ccc3c(c2)OCO3)cc(C2CCN(C(=O)c3ccc4c(c3)OCO4)CC2)n1 | 700 | Non-toxic | 3300 | – | – | – |
| Nc1nc(Cc2ccccc2)cc(C2CCN(C(=O)c3ccc4c(c3)OCO4)CC2)n1 | 800 | Non-toxic | 3200 | – | – | – |
| COc1ccc(Cc2cc(C3CCN(C(=O)Cc4ccc(OC)c(OC)c4)CC3)nc(N)n2)cc1 | > 5000 | Non-toxic | – | 7 | – | – |
| COc1ccc(-c2c(C)nc(N)nc2C2CCN(C(=O)c3ccc4c(c3)OCO4)CC2)cc1 | > 5000 | Non-toxic | – | 31 | – | – |
| COc1ccc(Cc2cc(C3CCN(C(=O)c4ccccc4)CC3)nc(N)n2)cc1 | > 5000 | Non-toxic | – | 19 | – | – |
| COc1ccc(Cc2cc(C3CCN(C(=O)c4ccc5ccoc5c4)CC3)nc(N)n2)cc1 | > 5000 | Non-toxic | – | 2 | – | – |
| Nc1nc(-c2ccccc2)cc(C2CCN(C(=O)c3ccc4c(c3)OCO4)CC2)n1 | > 5000 | Non-toxic | – | 47 | – | – |
| COc1ccc(Cc2cc(C3CCN(C(=O)c4ccc5c(c4)CCO5)CC3)nc(N)n2)cc1 | > 5000 | Non-toxic | – | -8 | – | – |
| COc1ccc(Cc2cc(C3CCN(C(=O)c4ccc([N+](=O)[O-])cc4)CC3)nc(N)n2)cc1 | > 5000 | Non-toxic | – | 23 | 700 | – |
| COc1ccc(Cc2cc(C3CCN(C(=O)c4ccc(Cl)cc4)CC3)nc(N)n2)cc1 | > 5000 | Non-toxic | – | 21 | 600 | – |
| COc1ccc(Cc2cc(C3CCN(C(=O)c4ccc(Cl)c(Cl)c4)CC3)nc(N)n2)cc1 | > 5000 | Non-toxic | – | 17 | 700 | – |
| COc1ccc(Cc2cc(C3CCN(C(=O)c4ccc(OC)cc4)CC3)nc(N)n2)cc1 | > 5000 | Non-toxic | – | -5 | 500 | – |
| COc1ccc(Cc2cc(C3CCN(C(=O)c4ccc5c(c4)OCO5)CC3)nc(N)n2)cc1 | 600 | Non-toxic | 1900 | 86 | 600 | 4000 |
| COc1ccc(Cc2cc(C3CCN(C(=O)c4ccc5c(c4)OCO5)CC3)no2)cc1 | > 5000 | Non-toxic | – | 36 | – | – |
| COc1ccc(Cc2cc(C3CCN(C(=O)c4ccc5nsnc5c4)CC3)nc(N)n2)cc1 | > 5000 | Non-toxic | – | 4 | – | – |
| C[S+]([O-])c1ccc(Cc2cc(C3CCN(C(=O)c4ccc5c(c4)OCO5)CC3)nc(N)n2)cc1 (centres undefined) | > 5000 | Non-toxic | – | 27 | – | – |
| Nc1nc(Cc2ccc(OCc3ccccc3)cc2)cc(C2CCN(C(=O)c3ccc4c(c3)OCO4)CC2)n1 | 1200 | Non-toxic | – | – | – | 2100 |
| Nc1nc(Cc2ccc(Br)cc2)cc(C2CCN(C(=O)c3ccc4c(c3)OCO4)CC2)n1 | 700 | Non-toxic | – | – | – | – |
| COc1ccc(-c2cc(C3CCN(C(=O)c4ccc5c(c4)OCO5)CC3)nc(N)n2)cc1 | 1900 | Non-toxic | – | – | – | – |
| Nc1nc(Cc2ccc(O)cc2)cc(C2CCN(C(=O)c3ccc4c(c3)OCO4)CC2)n1 | > 5000 | Non-toxic | – | 36 | – | – |
| COc1ccc(Cc2cc(C3CCN(C(=O)c4ccc5[nH]ccc5c4)CC3)nc(N)n2)cc1 | > 5000 | Non-toxic | – | 1 | – | – |

| Compound | IC50 [1] [nM] | Activity (Jurkat [2]) | IC50 (PBMC) [nM] | inhibition (Jurkat [3]) [%] | IC50 [4] [nM] | IC50 [5] [nM] |
| --- | --- | --- | --- | --- | --- | --- |
| COc1ccc(Cc2cc(C3CCN(C(C)=O)CC3)nc(N)n2)cc1 | > 5000 | Non-toxic | – | 0 | – | – |
| COc1ccc(Cc2cc(C3CCN(C(=O)c4ccc5c(c4)OCCO5)CC3)nc(N)n2)cc1 | > 5000 | Non-toxic | – | 7 | – | – |
| COc1ccc(Cc2cc(C3CCN(C(=O)c4ccc5c(c4)OCO5)CC3)n[nH]2)cc1 | > 5000 | Non-toxic | – | 35 | – | – |
| Nc1nc(CCc2ccccc2)cc(C2CCN(C(=O)c3ccc4c(c3)OCO4)CC2)n1 | 2100 | Non-toxic | – | – | – | – |
| COc1ccc(Cc2cc(C3CCN(C(=O)c4ccc5ncoc5c4)CC3)nc(N)n2)cc1 | > 5000 | Non-toxic | – | -8 | – | – |
| COc1ccc(Cc2cc(C3CCN(Cc4ccc5c(c4)OCO5)CC3)nc(N)n2)cc1 | > 5000 | Non-toxic | – | -2 | – | – |
| Nc1nc(-c2ccc(Cl)cc2)cc(C2CCN(C(=O)c3ccc4c(c3)OCO4)CC2)n1 | > 5000 | Non-toxic | – | 42 | – | – |
| COc1ccc(Cc2cc(C3CCN(C(=O)c4ccc5c(c4)OCO5)CC3)nc(Cl)n2)cc1 | 700 | Non-toxic | – | – | – | – |
| COc1cccc(Cc2cc(C3CCN(C(=O)c4ccc5c(c4)OCO5)CC3)nc(N)n2)c1 | 300 | Non-toxic | 2700 | – | – | – |
| COc1ccc(Cc2cc(C3CCN(C(=O)c4ccc(OC)c(OC)c4)CC3)nc(N)n2)cc1 | > 5000 | Non-toxic | – | 14 | 900 | – |
| Nc1nc(Cc2ccc(Cl)cc2)cc(C2CCN(C(=O)c3ccc4c(c3)OCO4)CC2)n1 | 1300 | Non-toxic | 13000 | – | – | 7100 |
| COc1ccc(Cc2cc(C3CCN(C(=O)c4ccc5occc5c4)CC3)nc(N)n2)cc1 | > 5000 | Non-toxic | – | 4 | – | – |
| COc1ccc(Cc2cc(C3CCN(C(=O)Cc4ccc5c(c4)OCO5)CC3)nc(N)n2)cc1 | > 5000 | Non-toxic | – | 16 | – | – |
| COc1ccc(Cc2cc(C3CCN(C(=O)c4ccc5c(c4)OCO5)CC3)on2)cc1 | > 5000 | Non-toxic | – | 35 | – | – |
| COc1ccc(Cc2cc(C3CCN(C(=O)c4ccc5c(c4)OCO5)CC3)nc(=O)[nH]2)cc1 | > 5000 | Non-toxic | – | – | – | – |
| COc1ccc(Cc2cc(C3CCN(C(=O)c4cccc5c4OCO5)CC3)nc(N)n2)cc1 | > 5000 | Non-toxic | – | 13 | – | – |
| CS(=O)(=O)c1ccc(Cc2cc(C3CCN(C(=O)c4ccc5c(c4)OCO5)CC3)nc(N)n2)cc1 | > 5000 | Non-toxic | – | 37 | – | – |
| Cc1cc(C2CCN(C(=O)c3ccc4c(c3)OCO4)CC2)nc(N)n1 | > 5000 | Non-toxic | – | 10 | – | – |
| Nc1nc(C2CCN(C(=O)c3ccc4c(c3)OCO4)CC2)c2ccccc2n1 | 2600 | Non-toxic | – | – | – | – |
| COc1ccc(Cc2cc(C3CCN(C(=O)c4ccc5c(c4)OCO5)CC3)nc(N)n2)cc1OC | 600 | Non-toxic | 3200 | – | – | – |
| COc1ccc(Cc2cc(C3CCN(C(=O)c4ccc5ocnc5c4)CC3)nc(N)n2)cc1 | > 5000 | Non-toxic | – | -7 | – | – |
| CCCCCCCC(=O)N1CCC(c2cc(Cc3ccc(OC)cc3)nc(N)n2)CC1 | > 5000 | Non-toxic | – | 19 | – | – |
